Assay results published in ChEMBL document CHEMBL1145811, “Synthesis and antibacterial activity of a novel series of acylides: 3-O-(3-pyridyl)acetylerythromycin A derivatives” (J Med Chem, 2003).
≈ marks a conversion by molar mass, not a printed value.

What was measured:
Format in all cases: functional
Streptococcus pneumoniae [1] = assay: In vitro minimum inhibitory concentration for antibacterial activity against erythromycin-susceptible strain Streptococcus pneumoniae IID553
Procedure, shortened: (§1)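 MIC by agar dilution following the Japan Society of Chemotherapy standard method for aerobic bacteria. S. aureus 209P-JC and S. pneumoniae IID553 are erythromycin-susceptible strains.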

Haemophilus influenzae [2] = assay: In vitro minimum inhibitory concentration for antibacterial activity against Haemophilus influenzae ATCC 33533 (ampicillin-resistant strain that produces beta-lactamase)
Procedure, shortened: (§2)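 Agar dilution MIC determined by the Japan Society of Chemotherapy standard method for aerobic bacteria.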

Streptococcus pneumoniae [3] = assay: In vitro minimum inhibitory concentration for antibacterial activity against Streptococcus pneumoniae 210 (efflux-resistant strain encoded by the mef(A) gene); procedure, shortened: as §2
Haemophilus influenzae [4] = assay: In vitro minimum inhibitory concentration for antibacterial activity against Haemophilus influenzae ATCC 43095 (ampicillin-susceptible strain that does not produce beta-lactamase); procedure, shortened: as §2
Streptococcus pneumoniae [5] = assay: In vitro minimum inhibitory concentration for antibacterial activity against Streptococcus pneumoniae 211 (MLSb-resistant strain encoded by the erm(B) gene); procedure, shortened: as §2
Staphylococcus aureus [6] = assay: In vitro minimum inhibitory concentration for antibacterial activity against Staphylococcus aureus B1 (inducibly MLSb-resistant strain encoded by the erm(C) gene); procedure, shortened: as §2
Staphylococcus aureus [7] = assay: In vitro minimum inhibitory concentration for antibacterial activity against erythromycin-susceptible strain Staphylococcus aureus […]; procedure, shortened: as §1
Staphylococcus aureus [8] = assay: In vitro minimum inhibitory concentration for antibacterial activity against Staphylococcus aureus SR138 (constitutively MLSb-resistant strain encoded by the erm(A) gene); procedure, shortened: as §2

SMILES | MIC (Streptococcus pneumoniae [1]) | MIC (Haemophilus influenzae [2]) | MIC (Streptococcus pneumoniae [3]) | MIC (Haemophilus influenzae [4]) | MIC (Streptococcus pneumoniae [5]) | MIC (Staphylococcus aureus [6]) | MIC (Staphylococcus aureus [7]) | MIC (Staphylococcus aureus [8])
CC[C@H]1OC(=O)[C@H](C)[C@@H](OC(=O)Cc2cccnc2)[C@H](C)[C@@H](OC2O[C@H](C)C[C@H](N(C)C)[C@H]2O)[C@@](C)(O)C[C@@H](C)/C(=N\O)[C@H](C)[C@@H](O)[C@]1(C)O (stereo partly drawn) | 0.39 µg/mL (≈ 0.549 µM) | 12.5 µg/mL (≈ 17.6 µM) | 0.78 µg/mL (≈ 1.1 µM) | 12.5 µg/mL (≈ 17.6 µM) | > 100 µg/mL | 1.56 µg/mL (≈ 2.2 µM) | 1.56 µg/mL (≈ 2.2 µM) | > 100 µg/mL
CC[C@H]1OC(=O)[C@H](C)[C@@H](O)[C@H](C)[C@@H](OC2O[C@H](C)C[C@H](N(C)C)[C@H]2O)[C@@]2(C)C[C@@H](C)[C@H](OC(=O)O2)[C@H](C)[C@H]2OC(=O)O[C@@]21C (stereo partly drawn) | 0.78 µg/mL (≈ 1.24 µM) | 100 µg/mL (≈ 159 µM) | 1.56 µg/mL (≈ 2.48 µM) | 50 µg/mL (≈ 79.4 µM) | > 100 µg/mL | > 100 µg/mL | 12.5 µg/mL (≈ 19.8 µM) | > 100 µg/mL
CC[C@H]1OC(=O)[C@H](C)[C@@H](OC(=O)Cc2ccccn2)[C@H](C)[C@@H](OC2O[C@H](C)C[C@H](N(C)C)[C@H]2O)[C@@](C)(OC)C[C@@H](C)C(=O)[C@H](C)[C@@H](O)[C@]1(C)O (stereo partly drawn) | 0.39 µg/mL (≈ 0.55 µM) | 25 µg/mL (≈ 35.3 µM) | 0.39 µg/mL (≈ 0.55 µM) | 50 µg/mL (≈ 70.5 µM) | > 100 µg/mL | 1.56 µg/mL (≈ 2.2 µM) | 1.56 µg/mL (≈ 2.2 µM) | > 100 µg/mL
CC[C@H]1OC(=O)[C@H](C)[C@@H](OC(=O)Cc2cccnc2)[C@H](C)[C@@H](OC2O[C@H](C)C[C@H](N(C)C)[C@H]2O)[C@@](C)(O)C[C@@H](C)[C@@H]2OC(=O)O[C@H]([C@H]2C)[C@]1(C)O (stereo partly drawn) | 0.1 µg/mL (≈ 0.138 µM) | 6.25 µg/mL (≈ 8.65 µM) | 0.39 µg/mL (≈ 0.54 µM) | 12.5 µg/mL (≈ 17.3 µM) | > 100 µg/mL | 1.56 µg/mL (≈ 2.16 µM) | 0.78 µg/mL (≈ 1.08 µM) | > 100 µg/mL
CC[C@H]1OC(=O)[C@H](C)[C@@H](OC(=O)Cc2cccnc2)[C@H](C)[C@@H](OC2O[C@H](C)C[C@H](N(C)C)[C@H]2O)[C@@](C)(O)C[C@@H](C)[C@H](O)[C@H](C)[C@@H](O)[C@]1(C)O (stereo partly drawn) | 0.78 µg/mL (≈ 1.12 µM) | 12.5 µg/mL (≈ 17.9 µM) | 0.78 µg/mL (≈ 1.12 µM) | 12.5 µg/mL (≈ 17.9 µM) | > 100 µg/mL | 6.25 µg/mL (≈ 8.97 µM) | 3.13 µg/mL (≈ 4.49 µM) | > 100 µg/mL
CC[C@H]1OC(=O)[C@H](C)[C@@H](OC(=O)Cc2ccccc2[N+](=O)[O-])[C@H](C)[C@@H](OC2O[C@H](C)C[C@H](N(C)C)[C@H]2O)[C@@](C)(OC)C[C@@H](C)C(=O)[C@H](C)[C@@H](O)[C@]1(C)O (stereo partly drawn) | 0.2 µg/mL (≈ 0.266 µM) | 50 µg/mL (≈ 66.4 µM) | 0.2 µg/mL (≈ 0.266 µM) | 50 µg/mL (≈ 66.4 µM) | > 100 µg/mL | 0.78 µg/mL (≈ 1.04 µM) | 0.39 µg/mL (≈ 0.518 µM) | > 100 µg/mL
CC[C@H]1OC(=O)[C@H](C)[C@@H](OC(=O)Cc2ccncc2)[C@H](C)[C@@H](OC2O[C@H](C)C[C@H](N(C)C)[C@H]2O)[C@@]2(C)C[C@@H](C)[C@H](OC(=O)O2)[C@H](C)[C@H]2OC(=O)O[C@@]21C (stereo partly drawn) | 0.05 µg/mL (≈ 0.0668 µM) | 6.25 µg/mL (≈ 8.35 µM) | 0.2 µg/mL (≈ 0.267 µM) | 12.5 µg/mL (≈ 16.7 µM) | > 100 µg/mL | 0.39 µg/mL (≈ 0.521 µM) | 0.2 µg/mL (≈ 0.267 µM) | > 100 µg/mL
CC[C@H]1OC(=O)[C@H](C)[C@@H](OC(=O)Cc2cccnc2)[C@H](C)[C@@H](OC2O[C@H](C)C[C@H](N(C)C)[C@H]2O)[C@@](C)(O)C[C@@H](C)CN(C)[C@H](C)[C@@H](O)[C@]1(C)O (stereo partly drawn) | 0.78 µg/mL (≈ 1.1 µM) | 1.56 µg/mL (≈ 2.2 µM) | 0.78 µg/mL (≈ 1.1 µM) | 1.56 µg/mL (≈ 2.2 µM) | > 100 µg/mL | 6.25 µg/mL (≈ 8.8 µM) | 3.13 µg/mL (≈ 4.41 µM) | > 100 µg/mL
CC[C@H]1OC(=O)[C@H](C)[C@@H](OC(=O)Cc2ccccn2)[C@H](C)[C@@H](OC2O[C@H](C)C[C@H](N(C)C)[C@H]2O)[C@@]2(C)C[C@@H](C)[C@H](OC(=O)O2)[C@H](C)[C@H]2OC(=O)O[C@@]21C (stereo partly drawn) | 0.05 µg/mL (≈ 0.0668 µM) | 6.25 µg/mL (≈ 8.35 µM) | 0.2 µg/mL (≈ 0.267 µM) | 6.25 µg/mL (≈ 8.35 µM) | 100 µg/mL (≈ 134 µM) | 0.78 µg/mL (≈ 1.04 µM) | 0.2 µg/mL (≈ 0.267 µM) | > 100 µg/mL
CC[C@H]1OC(=O)[C@H](C)[C@@H](OC(=O)Cc2cccc([N+](=O)[O-])c2)[C@H](C)[C@@H](OC2O[C@H](C)C[C@H](N(C)C)[C@H]2O)[C@@](C)(OC)C[C@@H](C)C(=O)[C@H](C)[C@@H](O)[C@]1(C)O (stereo partly drawn) | 0.1 µg/mL (≈ 0.133 µM) | 25 µg/mL (≈ 33.2 µM) | 0.2 µg/mL (≈ 0.266 µM) | 25 µg/mL (≈ 33.2 µM) | > 100 µg/mL | 0.78 µg/mL (≈ 1.04 µM) | 0.2 µg/mL (≈ 0.266 µM) | > 100 µg/mL
CC[C@H]1OC(=O)[C@H](C)[C@@H](OC(=O)Cc2cccc(OC)c2)[C@H](C)[C@@H](OC2O[C@H](C)C[C@H](N(C)C)[C@H]2O)[C@@](C)(OC)C[C@@H](C)C(=O)[C@H](C)[C@@H](O)[C@]1(C)O (stereo partly drawn) | 0.39 µg/mL (≈ 0.529 µM) | 25 µg/mL (≈ 33.9 µM) | 0.39 µg/mL (≈ 0.529 µM) | 50 µg/mL (≈ 67.8 µM) | > 100 µg/mL | 3.13 µg/mL (≈ 4.24 µM) | 1.56 µg/mL (≈ 2.11 µM) | > 100 µg/mL
